Values after ≈ are worked out from the molar mass of the structure shown. Active and inactive are the calls of the source. The calls are words filed in the database; no cut-off is given here. Numbered stars: 1 amine (or outer) side, 2 acyl side, 3 side chain; on linkers, the order of the positions; unused ones are H or OH. Bridge positions count the residues as written; N and C are the ends. Square brackets hold non-standard residues; d marks the D form. Peptide text beside a SMILES is read from it. * marks the point of attachment. ξ: configuration not given here. X2 = CCCCCCCCCCCCC(C)C(CC(=O)[*:1])O[*:2]; X1 = CCCCCCCCCCCCC(C)(O)C(O)CC(=O)*; ξhSer = NC(CCO)C(=O)O

The test system of data set [1] is Candida albicans. The data set can be described thus: Induction of ATP release from cytoplasm of Candida albicans isolate 2323 at 0.1 to 25 ug/ml by Promega Bactiter Glo assay. The data set is classed as functional, organism-based. An outline of the steps: (§1)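 Release of cytoplasmic ATP from whole C. albicans cells (strains 2323 and SC5314) exposed to compound, measured with the BacTiter Glo luminescence kit per manufacturer's instructions. Read alongside whole-cell growth inhibition in the same strains, and compared with basal ATP release and total releasable ATP for each strain.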

The test system of data set [2] is Candida albicans. The data set can be described thus: Antifungal activity against Candida albicans expressing DIP5 deletion mutant assessed as inhibition of fungal growth. The data set is classed as functional, organism-based.
The subject of data set [3] is Candida albicans. The data set can be described thus: Induction of ATP release from cytoplasm of Candida albicans SC5314 at 0.1 to 25 ug/ml by Promega Bactiter Glo assay. The data set is classed as functional, organism-based. An outline of the steps:
as §1

The test system of data set [4] is Candida albicans. The data set can be described thus: Antifungal activity against Candida albicans expressing CMD1 deletion mutant assessed as inhibition of fungal growth. The data set is classed as functional, organism-based.
For data set [5], the system named is Candida albicans. Description: Antifungal activity against Candida albicans expressing CRZ1 deletion mutant assessed as inhibition of fungal growth. The data set is classed as functional, organism-based.
In data set [6] the test system is Candida albicans. The data set can be described thus: Induction of ATP release from cytoplasm of Candida albicans SC5314 at >MIC by Promega Bactiter Glo assay. The data set is classed as functional, organism-based. The essentials: (§2)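 ATP leaking from fungal cells exposed to compound was measured by BacTiter Glo luminescence per manufacturer's instructions, in parallel with whole-cell growth inhibition across a concentration series. Release was referenced to basal ATP release in the assay and to total ATP release for each strain.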

For data set [7], the system named is Trichophyton mentagrophytes. The data set can be described thus: Antifungal activity against Trichophyton mentagrophytes MF7004 assessed as inhibition of fungal growth after 96 hrs. The note with it: MF7004, 96 h. The data set is classed as functional. The essentials:
(§3)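 Whole-cell growth assay with incubation of 24 h for most strains, 48 h for A. fumigatus and 96 h for T. mentagrophytes. MIC is the lowest concentration inhibiting visible growth. MIC80 is prominent growth inhibition, also called MEC for Aspergillus.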

Another data set deals with Clavispora lusitaniae. Description: Antifungal activity against Candida lusitaniae MY1396 assessed as inhibition of fungal growth after 24 hrs. The note with it: MY1396, 24 h. The data set is classed as functional. An outline of the steps: as §3
The subject of the next data set is Pichia kudriavzevii. Description: Antifungal activity against Candida krusei ATCC 6258 assessed as inhibition of fungal growth after 24 hrs. The data set is classed as functional. The note with it: ATCC 6258, 24 h. The essentials: (§4)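 Broth dilution against each fungal strain. Inoculum 10^5 CFU/mL, compound in 2-fold serial dilution in growth medium at 37 °C. MIC is the lowest concentration inhibiting visible growth; MIC80 (prominent inhibition, MEC for Aspergillus) also read. Incubation 24 h, except 48 h for A. fumigatus.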

The next data set deals with Candida parapsilosis. Description: Antifungal activity against Candida parapsilosis ATCC 22019 assessed as inhibition of fungal growth after 24 hrs. The data set is classed as functional. The note with it: Lodderomyces parapsilosis, ATCC 22019, 24 h. The essentials: as §4
Data set [8] concerns Candida albicans. The data set can be described thus: Induction of ATP release from cytoplasm of Candida albicans isolate 2323 at >MIC by Promega Bactiter Glo assay. The data set is classed as functional, organism-based. An outline of the steps: as §2
Data set [9] deals with Candida albicans. Description: Antifungal activity against Candida albicans MY1055 assessed as inhibition of fungal growth after 24 hrs in presence of 50% mouse serum. The data set is classed as functional. The note with it: MY1055, 24 h.
Data set [10] concerns Aspergillus fumigatus. Description: Antifungal activity against Aspergillus fumigatus MF5668 assessed as inhibition of fungal growth after 48 hrs. The data set is classed as functional. The note with it: MF5668, 48 h. The essentials:
as §4

Data set [11] deals with Aspergillus fumigatus. The data set can be described thus: Antifungal activity against Aspergillus fumigatus MF5668 assessed as inhibition of fungal growth after 48 hrs in presence of 50% human serum. The data set is classed as functional. The note with it: MF5668, 48 h. An outline of the steps: as §3
Data set [12] concerns Candida albicans. The data set can be described thus: Antifungal activity against Candida albicans MY1055 assessed as inhibition of fungal growth after 24 hrs. The data set is classed as functional. The note with it: MY1055, 24 h. The essentials:
as §4

The subject of another data set is Nakaseomyces glabratus. The data set can be described thus: Antifungal activity against Candida glabrata MY1381 assessed as inhibition of fungal growth after 24 hrs. The data set is classed as functional. The note with it: MY1381, 24 h. An outline of the steps: as §4
The subject of the next data set is Staphylococcus aureus. Description: Antimicrobial activity against Staphylococcus aureus MB2865 assessed as inhibition of microbial growth after 24 hrs. The data set is classed as functional. The note with it: MB2865, 24 h.
For a further data set, the system named is Candida tropicalis. The data set can be described thus: Antifungal activity against Candida tropicalis MY1012 assessed as inhibition of fungal growth after 24 hrs. The data set is classed as functional. The note with it: MY1012, 24 h. The essentials:
as §4

Data set [13] relates to Candida albicans. Description: Induction of ATP release from cytoplasm of Candida albicans isolate 2323 at 0.2 to 50 ug/ml by Promega Bactiter Glo assay. The data set is classed as functional, organism-based. An outline of the steps:
as §1

For data set [14], the system named is Candida albicans. Description: Antifungal activity against Candida albicans expressing AUR+/- gene assessed as inhibition of fungal growth. The data set is classed as functional, organism-based.
The test system of data set [15] is Mus musculus. Description: Toxicity in DBA/2N mouse assessed as induction of lethality at >12.5 mg/kg, ip. The data set is classed as organism-based. The note with it: in vivo.
Data set [16] has as its system Candida albicans. Description: Antifungal activity against Candida albicans expressing RTA1+/- gene assessed as inhibition of fungal growth. The data set is classed as functional, organism-based.
Data set [17] has as its system Mus musculus. Description: Toxicity in DBA/2N mouse assessed as induction of lethality at 6.25 mg/kg, ip. The data set is classed as organism-based. Also on record: dose 6.25 mg/kg, route intraperitoneal. The note with it: in vivo.
In data set [18] the test system is Candida albicans. Description: Induction of ATP release from cytoplasm of Candida albicans SC5314 at 0.2 to 50 ug/ml by Promega Bactiter Glo assay. The data set is classed as functional, organism-based. An outline of the steps:
as §1

`CCCCCCCCCCCCC(C)C1CC(=O)N[C@@H](C)C(=O)NC(CCO)C(=O)N[C@@H](CCC(=O)O)C(=O)NCC(=O)N[C@@H](CO)C(=O)N[C@H](CC(N)=O)C(=O)N[C@H]([C@H](C)O)C(=O)NC(CCO)C(=O)O1` (some centres undefined) (A[ξhSer]EGS[dN][dT][ξhSer]; linker N-C via X2): the outcome in the data set with Candida albicans [1] and in the data set with Candida albicans [3] was inactive. The “growth inhibition (GI)” value with Candida albicans [2] was “inactive”. The “growth inhibition (GI)” value in the data set on Candida albicans [4] and in the data set with Candida albicans [5] was “Active” throughout.

In general, MIC refers to the lowest concentration found to suppress growth. Turning to `CC[C@H](C)C[C@H](C)CCCCCCCCC(=O)N[C@H]1C[C@@H](O)[C@@H](NCCN)NC(=O)[C@@H]2[C@@H](O)CCN2C(=O)[C@H]([C@H](O)CCN)NC(=O)[C@H]([C@H](O)[C@@H](O)c2ccc(O)cc2)NC(=O)[C@@H]2C[C@@H](O)CN2C(=O)[C@H]([C@@H](C)O)NC1=O` [CASPOFUNGIN], the result in the data set on Candida albicans [6] and with Candida albicans [8] was Active. Further, the MIC in data set [7] is 32 µg/mL (≈ 29.3 µM); in the data set on Clavispora lusitaniae it was below 0.03 µg/mL; in the data set with Pichia kudriavzevii, 1 µg/mL (≈ 0.915 µM); in the data set with Candida parapsilosis it was 0.5 µg/mL (≈ 0.457 µM); in the data set with Candida albicans [9] it was 0.25 µg/mL; in the data set on Aspergillus fumigatus [10], 32 µg/mL (≈ 29.3 µM). For the same molecule, the MIC in the data set with Aspergillus fumigatus [11] is 32 µg/mL; in the data set on Candida albicans [12], 0.5 µg/mL (≈ 0.457 µM); with Nakaseomyces glabratus, 0.25 µg/mL (≈ 0.229 µM); in the data set on Staphylococcus aureus it was above 32 µg/mL.

As to `C[C@@H]1[C@H](O)[C@@H](C)/C=C/C=C/C=C/C=C/C=C/C=C/C=C/[C@H](O[C@@H]2O[C@H](C)[C@@H](O)[C@H](N)[C@@H]2O)C[C@@H]2O[C@](O)(C[C@@H](O)C[C@@H](O)[C@H](O)CC[C@@H](O)C[C@@H](O)CC(=O)O[C@H]1C)C[C@H](O)[C@H]2C(=O)O`, the result in the data set with Candida albicans [6] and in the data set with Candida albicans [8] was inactive.

As to `CCCCCCCCCCCCC(C)(O)C(O)CC(=O)N[C@@H](CO)C(=O)N[C@@H](C)C(=O)N[C@@H](CC(=O)O)C(=O)N[C@@H](C)C(=O)N[C@@H](CO)C(=O)N[C@@H](CO)C(=O)N[C@H](C(=O)O)[C@@H](C)O` (some centres undefined) (X1-SADASST-OH), the MIC (in data set [7]; in the data set on Candida tropicalis; with Clavispora lusitaniae; in the data set on Pichia kudriavzevii; in the data set with Candida parapsilosis; in the data set on Candida albicans [9]) was above 32 µg/mL each time. The MIC in the data set with Aspergillus fumigatus [10], with Aspergillus fumigatus [11], in the data set on Candida albicans [12], in the data set on Nakaseomyces glabratus and in the data set with Staphylococcus aureus was above 32 µg/mL in each case.

The term MIC80 denotes the lowest concentration that inhibits either 80% of growth or 80% of the strains tested, depending on the study. As to `CCCCCCCCCCCC(C)(O)C1CC(=O)N[C@@H](CO)C(=O)N[C@H](C)C(=O)N[C@H](CC(=O)O)C(=O)N[C@@H](C)C(=O)N[C@H](CO)C(=O)N[C@H](CO)C(=O)N[C@H]([C@@H](C)O)C(=O)O1` (some centres undefined) [PHAEOFUNGIN], the MIC is 4 µg/mL (≈ 4.49 µM) in data set [7]; above 32 µg/mL with Candida tropicalis; 32 µg/mL (≈ 36 µM) in the data set on Clavispora lusitaniae; above 32 µg/mL with Pichia kudriavzevii; above 32 µg/mL with Candida parapsilosis; above 32 µg/mL in the data set with Candida albicans [9]. The MIC in the data set on Aspergillus fumigatus [10] was 16 µg/mL (≈ 18 µM); with Aspergillus fumigatus [11], above 32 µg/mL; in the data set on Candida albicans [12] it was 32 µg/mL (≈ 36 µM); in the data set on Nakaseomyces glabratus, above 32 µg/mL; in the data set with Staphylococcus aureus, above 32 µg/mL. Moreover, the result in the data set with Candida albicans [13] and in the data set with Candida albicans [18] was Active. In addition, the “growth inhibition (GI)” value in the data set on Candida albicans [2], in the data set with Candida albicans [4] and in the data set with Candida albicans [5] was “inactive” in each case. Further, the “growth inhibition (GI)” value in the data set with Candida albicans [14] and in the data set on Candida albicans [16] was “Active” each time. Besides, the MIC80 amounted to 32 µg/mL (≈ 36 µM) in the data set with Pichia kudriavzevii, 32 µg/mL (≈ 36 µM) in the data set with Candida parapsilosis and 16 µg/mL (≈ 18 µM) in the data set on Candida albicans [12]. For the same molecule, the Activity entry in the data set on Mus musculus [15] is “Dose-dependent effect”; in the data set with Mus musculus [17], “Non-toxic”. Also, the minimal effective concentration in the data set with Aspergillus fumigatus [10] (read-out: MEC) was found to be 8 µg/mL.

The values above are taken from ChEMBL document CHEMBL2346577, “Isolation, structure, and biological activity of Phaeofungin, a cyclic lipodepsipeptide from a Phaeosphaeria sp. Using the Genome-Wide Candida albicans Fitness Test” (J Nat Prod, 2013).
